Active and inactive are the calls of the source.

The subject of assay [1] is Mus musculus. In words: Anxiolytic activity against CF1 mouse assessed as suppression of oxotremorine-treated tremors at 3 mg/kg. Type of assay: functional, organism-based. Set-up: dose 3 mg/kg. The method, boiled down: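 Mice received treatment i.p. 30 min before oxotremorine 0.5 mg/kg in saline. Each mouse was then placed alone in a transparent cage immediately after injection and tremor was scored. Data given as median (interquartile range); Kruskal–Wallis then Mann–Whitney U against saline + oxotremorine.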

For assay [2], the system named is Mus musculus. The assay is described as follows: Antidepressant activity in CF1 mouse assessed as decrease in duration of immobility at 0.15 mg/kg during final 4 mins of the 6 mins session by forced swimming test. It counts as functional. The method, boiled down:
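Male adult CF1 mice, dosed i.p. Each mouse made to swim for 6 min in a 30 cm diameter cylinder holding 20 cm of water at 25 ± 1 °C. Immobility time was scored over the last 4 min. N = 10 per group, mean ± SEM, ANOVA against saline.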

Assay [3] deals with Mus musculus. The assay is described as follows: Effect on short term memory of CF1 mouse assessed as reduction in latency during aquisition at 0.15 mg/kg by passive avoidance test. It counts as functional.
Assay [4] deals with Mus musculus. The assay is described as follows: Effect on short term memory of CF1 mouse assessed as reduction in step down latency at 0.15 mg/kg by passive avoidance test. Type of assay: functional.
For assay [5], the system named is Mus musculus. The assay is described as follows: Effect on long term memory of CF1 mouse assessed as reduction in latency during aquisition at 0.15 mg/kg by passive avoidance test. Type of assay: functional. The gist of the method: (§1)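 Step-down inhibitory avoidance in male CF1 mice. Training used a 0.3 mA scrambled footshock for 15 s on stepping down. The test session was 24 h later without shock, with a 300 s cutoff. For acquisition effects, drug (MK-801 or diazepam in 10% propylene glycol, i.p.) was given 30 min before training; the post-training group was dosed immediately after training. N = 20, medians (IQR).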

Assay [6] has as its system Mus musculus. In words: Effect on long term memory of CF1 mouse assessed as reduction in step down latency at 0.15 mg/kg by passive avoidance test. It counts as functional. The gist of the method:
as §1

For assay [7], the system named is Mus musculus. The assay is described as follows: Antidepressant activity in CF1 mouse assessed as decrease in duration of immobility at 15 mg/kg during final 4 mins of the 6 mins session by forced swimming test. It counts as functional.
For assay [8], the system named is Mus musculus. In words: Anticonvulsant activity against CF1 mouse assessed as protection against PTZ-induced convulsions at 20 mg/kg, ip for 60 mins. It counts as functional. The note with it: route intraperitoneal. The method, boiled down:
(§2)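 Male adult CF1 mice (2 months at purchase, housed ≥2 weeks at 22 °C, 12 h light/dark). Drug given i.p. (0.1 mL/10 g); 30 min later PTZ 88 mg/kg s.c. Each mouse then observed singly for 60 min for clonic convulsions lasting >3 s. n = 10 per group. Fisher's exact test against vehicle (saline or 10% propylene glycol).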

The subject of assay [9] is Mus musculus. The assay is described as follows: Anxiolytic activity against CF1 mouse assessed as increase in number of head dips at 0.75 mg/kg after 30 mins in presence of picrotoxin by hole-board assay. Type of assay: functional, organism-based. Further details: dose 0.75 mg/kg. The method, boiled down: (§3)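 Hole-board with photocell-counted head-dips; the board was marked into 16 squares of 10×10 cm. Male CF1 mice were acclimatised ≥1 h in dim light. Diazepam in 10% propylene glycol was given i.p. 30 min before testing. Picrotoxin 1 mg/kg i.p. was given 30 min before treatment. Head-dips, squares crossed and rearings were recorded over 5 min. N = 8–15, ANOVA then SNK.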

Assay [10] deals with Mus musculus. The assay is described as follows: Anxiolytic activity against CF1 mouse assessed as increase in number of rearings at 0.75 mg/kg after 30 mins by hole-board assay. It counts as functional, organism-based. Further details: dose 0.75 mg/kg. The gist of the method:
as §3

Assay [11] deals with Mus musculus. The assay is described as follows: Anxiolytic activity against CF1 mouse assessed as increase in number of crossings at 0.75 mg/kg after 30 mins by hole-board assay. Set-up: dose 0.75 mg/kg. It counts as functional, organism-based. The method, boiled down:
as §3

Assay [12] relates to Mus musculus. The assay is described as follows: Anxiolytic activity against CF1 mouse assessed as increase in number of head dips at 0.75 mg/kg after 30 mins by hole-board assay. Type of assay: functional, organism-based. Further details: dose 0.75 mg/kg. The method, boiled down:
as §3

Assay [13] relates to Mus musculus. In words: Anxiolytic activity against CF1 mouse assessed as increase in number of crossings at 0.75 mg/kg after 30 mins in presence of picrotoxin by hole-board assay. It counts as functional, organism-based. Further details: dose 0.75 mg/kg. The method, boiled down:
as §3

Assay [14] deals with Mus musculus. In words: Anxiolytic activity against CF1 mouse assessed as increase in number of rearings at 0.75 mg/kg after 30 mins in presence of picrotoxin by hole-board assay. It counts as functional, organism-based. Further details: dose 0.75 mg/kg. The method, boiled down: as §3
Assay [15] relates to Mus musculus. The assay is described as follows: Anxiolytic activity against CF1 mouse assessed as increase in time spent in light compartment at 0.85 mg/kg for 5 mins. It counts as functional, organism-based. Set-up: dose 0.85 mg/kg. The gist of the method: (§4)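 Light/dark box with a small black compartment and a large white one lit at 400 lx. Male CF1 mice were acclimatised for ≥1 h under dim red light. Diazepam in 10% propylene glycol was given i.p. 30 min before testing. Picrotoxin 1 mg/kg i.p. in saline was given 30 min before treatment. Read-outs: latency to first entry and time spent in the light area. N = 8–22, ANOVA then SNK.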

Assay [16] has as its system Mus musculus. In words: Anxiolytic activity against CF1 mouse assessed as increase in latency to enter in the dark compartment 0.85 mg/kg for 5 mins. Type of assay: functional, organism-based. Set-up: dose 0.85 mg/kg. The method, boiled down: as §4
Assay [17] relates to Mus musculus. The assay is described as follows: Anxiolytic activity against CF1 mouse assessed as increase in time spent in light compartment at 0.85 mg/kg in presence of picrotoxin for 5 mins. Further details: dose 0.85 mg/kg. Type of assay: functional, organism-based. The gist of the method:
as §4

Assay [18] relates to Mus musculus. In words: Anxiolytic activity against CF1 mouse assessed as increase in latency to enter in the dark compartment 0.85 mg/kg in presence of picrotoxin for 5 mins. It counts as functional, organism-based. Set-up: dose 0.85 mg/kg. The method, boiled down:
as §4

Assay [19] has as its system Mus musculus. The assay is described as follows: Effect on locomotory activity in CF1 mouse assessed as change in spontaneous activity at 3 to 30 mg/kg. It counts as functional, organism-based. The method, boiled down:
(§5)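 Mice were habituated singly for 10 min in photocell activity cages and then dosed i.p. Diazepam was given in 10% propylene glycol. After 30 min, crossings were recorded for 15 min. n = 10–16, ANOVA then SNK.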

The test system of assay [20] is Mus musculus. In words: Effect on locomotory activity in CF1 mouse assessed as change in spontaneous activity at 0.75 and 0.85 mg/kg. It counts as functional, organism-based. Further details: dose 0.85 mg/kg. The method, boiled down:
as §5

Assay [21] relates to Mus musculus. In words: Anticonvulsant activity against CF1 mouse assessed as protection against PTZ-induced convulsions at 0.8 mg/kg, ip for 60 mins. Type of assay: functional. As to conditions: route intraperitoneal. The gist of the method: as §2

As for `CN1[C@@H]2C[C@@H](OC(=O)[C@H](CO)c3ccccc3)C[C@H]1[C@@H]1O[C@@H]12`, the outcome with Mus musculus [1] was Active.
On to `C[C@]12N[C@H](Cc3ccccc31)c1ccccc12` [DIZOCILPINE], for which the Activity in the assay with Mus musculus [2] is 33.36 s; with Mus musculus [3], 8.4 s; with Mus musculus [4] it was 16.5 s; in the assay on Mus musculus [5], 6 s; with Mus musculus [6], 6.2 s.
With `CN(C)CCCN1c2ccccc2CCc2ccccc21` [IMIPRAMINE], the Activity in the assay with Mus musculus [7] is 46.05 s.
Take `CN1C(=O)CN=C(c2ccccc2)c2cc(Cl)ccc21` [DIAZEPAM]: the Activity in the assay with Mus musculus [8] amounted to 0%; in the assay on Mus musculus [21], 10%. In addition, the outcome in the assay on Mus musculus [9], with Mus musculus [13], in the assay on Mus musculus [14], in the assay on Mus musculus [17], in the assay on Mus musculus [18] and with Mus musculus [19] was inactive. For the same compound, the result with Mus musculus [20] was inactive. For the same compound, the outcome with Mus musculus [10], in the assay with Mus musculus [11], in the assay on Mus musculus [12], in the assay on Mus musculus [15] and in the assay on Mus musculus [16] was Active.
Regarding `CCC1(c2ccccc2)C(=O)NC(=O)NC1=O` [PHENOBARBITAL], the Activity in the assay on Mus musculus [8] amounted to 0%; in the assay with Mus musculus [21] it was 10%.

The record behind these values is ChEMBL document CHEMBL1158703, “Psychopharmacological profile of the alkaloid psychollatine as a 5HT2A/C serotonin modulator” (2005).
